This is a sample that favours compounds with a hit; in the whole collection about 1.8% have one here.
NPY-Y1 antag – NPY-Y1 receptor antagonists, primary screen, cell-based; Neuropeptide Y receptor type 1 (Homo sapiens), P25929; HEK293-CNG Y1 cells, membrane potential fluorescence; NPY at EC95, then isoproterenol; inhibition, % at 3.6 µM; 200,000 compounds, 1% hits; AID 1040, 2008;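 active = inhibition above the campaign mean inhibition of all tested compounds plus 3 SD, cut at about 20% in these data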;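 also: 0% = DMSO wells given NPY plus isoproterenol and 100% = isoproterenol alone without NPY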
Target sequence (P25929 whole entry, looked up): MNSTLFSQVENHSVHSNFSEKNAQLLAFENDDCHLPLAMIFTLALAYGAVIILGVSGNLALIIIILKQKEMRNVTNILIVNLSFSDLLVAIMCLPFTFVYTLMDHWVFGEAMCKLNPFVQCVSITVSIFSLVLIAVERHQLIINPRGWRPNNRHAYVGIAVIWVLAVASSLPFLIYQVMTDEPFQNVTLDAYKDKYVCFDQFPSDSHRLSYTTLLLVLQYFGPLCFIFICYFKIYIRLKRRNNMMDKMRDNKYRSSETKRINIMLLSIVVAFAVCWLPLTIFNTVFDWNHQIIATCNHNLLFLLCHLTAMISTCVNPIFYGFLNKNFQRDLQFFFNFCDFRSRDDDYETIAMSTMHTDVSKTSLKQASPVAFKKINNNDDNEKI
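Test system – HEK293 Y1/CNG channel cell line · Also added – NPY agonist 25 nM, then isoproterenol 1 µM plus Ro 20-1724 25 µM · Compound dosing – one concentration, 3.6 µM, in 0.4% DMSO · Schedule – compound incubation 1 h at room temperature, readout 45 min post-stimulation · Technique – fluorescence, membrane potential probe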
NPY Y2 blocker – NPY-Y2 receptor antagonists, primary screen, cell-based | Neuropeptide Y receptor type 2 (Homo sapiens), P49146 | 140,000 compounds, 0.99% hits | NPY-Y2 expressing cells, antagonist mode | inhibition, % at 2.7 µM;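 also: 0% = vehicle with agonist challenge and 100% = reference antagonist with challenge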
NPY2 pot ag – NPY-Y2 potentiators or agonists, primary screen, cell-based; Neuropeptide Y receptor type 2 (Homo sapiens), P49146; cells expressing NPY-Y2, potentiator/agonist read-out; activation, % at 3.6 µM; 220,000 compounds, 0.45% hits; in the data active = activation above about 27%;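 also: cells stimulated with NPY near EC25 plus isoproterenol at EC100; 0% = vehicle plus submaximal agonist and 100% = vehicle plus saturating agonist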
NPY-Y1 PAM-ag – NPY-Y1 receptor potentiators or agonists, primary screen, cell-based; Neuropeptide Y receptor type 1 (Homo sapiens), P25929; activation, % at 3.6 µM; 220,000 compounds, 0.37% hits; NPY-Y1 expressing cells, potentiator/agonist activation; AID 1304, 2008; in the data active = activation above about 33%, passing the limit was not always enough;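 also: cells stimulated with NPY at EC10 then isoproterenol at EC100; 0% = low agonist plus stimulus and 100% = saturating agonist plus stimulus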
NPY1 antag conf – NPY-Y1 receptor antagonists, retest of hits, confirmation, HEK293-CNG cells, membrane potential fluorescence, triplicate; shares compounds with NPY-Y1 antag; cAMP; NPY challenge against isoproterenol-raised cAMP; inhibition, % at 3.6 µM; 1,200 compounds, 21% hits; in the data active = inhibition above about 20%;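 also: 0% = vehicle with agonist plus stimulus and 100% = stimulus alone without agonist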
NPY-Y2 antag ct – NPY-Y2 receptor antagonists, selectivity check, confirmation, counter-screen for NPY-Y1 antagonist project, HEK293-CNG cells, membrane potential fluorescence, triplicate; inhibition, % at 3.6 µM; antagonism; cells given NPY, then isoproterenol; 1,200 compounds, 28% hits; shares compounds with NPY-Y1 antag; AID 1255, 2008;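 also: 0% = DMSO with agonist challenge and 100% = reference antagonist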
Numbers without * were called inactive; . = not tested or not shown; ! = not active in a repeat. Rule as the data show it, unless noted: active = inhibition above about 17%; inactive = the rest.

SMILES | NPY-Y1 antag | NPY Y2 blocker | NPY2 pot ag | NPY-Y1 PAM-ag | NPY1 antag conf | NPY-Y2 antag ct
Nc1ccc(O)c2c(=O)cc(-c3ccccc3Cl)oc12 | -3 | 1 | 11 | -27 | . | .
O=c1c2c(-c3ccccc3)csc2nc2c3ccccc3c(NCCN3CCOCC3)nn12 | 32* | . | -36 | -63 | 27* | 40*
Cc1ccc(-n2ncc(C(=O)N3CCc4ccccc4C3)c2NC(=O)c2ccco2)cc1C | 22* | 10 | -8 | -41 | 2 | 9
N[C@@H](Cc1cc(I)c(Oc2ccc(O)c(I)c2)c(I)c1)C(=O)O | 59*! | 4 | 9 | 12 | -3 | 2
COc1ccc(CCN2C(=NC(=O)C(C)C)SC3CS(=O)(=O)CC32)cc1OC (stereo not given) | . | . | -7 | -11 | . | .
CCOn1c(=O)c(-c2cccs2)[n+]([O-])c2ccccc21 | 10 | 8 | -3 | -5 | . | .
COc1cc(C(C#N)N2CCC(c3ccccc3)=N2)ccc1O (stereo not given) | . | . | -18 | 6 | . | .
O=C(COc1ccc2ccccc2c1)NCCc1ccc2c(c1)OCCO2 | 25* | 16 | -10 | -52 | 17 | 11
COc1ccc(NC(=O)CCSCCc2ccccn2)cc1OC | 3 | . | -9 | 2 | . | .
COC(=O)c1ccc(NC(=O)CN2CCN(c3ccccn3)CC2)cc1 | 5 | . | 2 | -15 | . | .
CCOC(=O)c1cc(-c2ccc(C#N)cc2)nc2c1c(C)nn2CCC#N | 2 | 3 | 4 | -21 | . | .
Cc1ccc(C(c2nnnn2CCc2ccccc2)N2CCSCC2)cc1 (stereo not given) | 21* | 10 | 2 | 3 | 10 | 4
COc1ccc(-n2nnnc2-c2cccc(OC)c2)cc1 | 24* | 5 | -15 | 0 | 4 | 29*
CC1CCN(CCCNC(=O)c2cn(C)c3ccc(S(=O)(=O)N4CCCC4)cc3c2=O)CC1 | 28* | 1 | 0 | 3 | -2 | 1
COc1ccc(C(=O)Nc2cc3c(cc2OC)CCCC3)cc1Br | 29* | 10 | -21 | -78 | 9 | 10
CCCc1c(C(=O)NNc2cccc(Cl)c2)cnn1-c1ccccc1 | . | . | 22 | 29 | . | .
O=C(O)c1ccc2c(c1)SC1=NS(=O)(=O)CCN12 | . | . | -13 | 11 | . | .
O=C(c1ccccn1)N(Cc1cccs1)C1(C(=O)NC2CCCCC2)CCCCC1 | 44* | . | -11 | 8 | 15 | 7
COc1ccc(C(=O)N(NC(=O)Oc2ccccc2)C(C)(C)C)cc1 | 3 | 1 | 5 | 2 | . | .
CC(C(=O)Nc1cccnc1)C1Sc2ccccc2NC1=O (stereo not given) | -1 | . | 4 | -3 | . | .
Oc1cc2ccccc2cc1-c1n[nH]c(=S)o1 | 40* | 15 | -29 | -26 | 19 | 14
COC(=O)c1cc(-c2cccc(OC)c2)on1 | 27* | 13 | -29 | -38 | 11 | 15
C=COCCn1c(-c2nonc2N)nc2ccccc21 | 11 | 10 | -2 | -7 | . | .
CCCCCCOC(=O)C(C#N)c1nc2ccccc2nc1N1CCN(CC)CC1 (stereo not given) | 5 | 7 | 19 | 4 | . | .
CCN(CC(O)COc1ccc(OCC(O)CN(CC)C2CCCCC2)cc1)C1CCCCC1 (stereo not given) | 22* | 10 | -11 | -53 | 6 | 32*
SMILES | NPY-Y1 antag | NPY Y2 blocker | NPY2 pot ag | NPY-Y1 PAM-ag | NPY1 antag conf | NPY-Y2 antag ct
Nc1c(-c2ccc(Cl)cc2)cnn1-c1cccc(C(F)(F)F)c1 | 0 | 3 | 25 | 16 | . | .
Cc1ccccc1-n1c([C@@H]2C[C@H]2c2ccccc2)n[nH]c1=S | . | . | -15 | -6 | . | .
CC(=O)Nc1ccc(Nc2ccc3c4c(cc(=O)n3C)-c3ccccc3C(=O)c24)cc1 | -1 | . | 6 | 7 | . | .
N#C/C(=N\Nc1ccccc1)C(N)=S | . | . | 2 | 1 | . | .
Cc1cccc(OCC(=O)Nc2nonc2NC(=O)COc2cccc(C)c2)c1 | 6 | 1 | 5 | -18 | . | .
COc1cc2c(cc1NC(=O)c1ccccc1F)CCCC2 | 11 | 10 | -12 | -49 | . | .
Cn1c2ccccc2c2cnn(CC(=O)O)c(=O)c21 | 26* | 12 | -40 | -48 | 7 | 7
COc1ccc(CNCC(O)(c2ccc(F)cc2)c2ccc(F)cc2)cc1 | 32* | . | -4 | 1 | 10 | 11
c1ccc(CN(Cc2ccco2)C(c2ccncc2)c2nnnn2C2CCCC2)cc1 (stereo not given) | 26* | 6 | -5 | 0 | 12 | 5
O=Cc1ccccc1OCCOc1ccc([N+](=O)[O-])cc1 | 1 | . | 7 | 7 | . | .
COc1ccc(-c2cc(-c3n[nH]c(=S)n3-c3cc(OC)ccc3OC)[nH]n2)cc1 | 27* | 5 | -36 | -70 | 23* | 44*
CCn1c(=O)cc(SCC(=O)N2CCN(c3ccccc3F)CC2)c2ccccc21 | 24* | 12 | -70 | 3 | 14 | 12
CS(=O)(=O)NCc1nnc(SCc2ccccc2C(F)(F)F)o1 | 10 | 4 | 0 | 14 | . | .
COc1ccccc1-n1c(SCC(=O)N2CCCC2)nnc1-c1ccccc1 | . | . | -25 | 3 | . | .
COc1ccc(N(C)S(=O)(=O)c2cccc(C(=O)NCC3CCCCC3)c2)cc1 | 26* | . | -20 | -19 | 21* | 11
CC1(C)CC(=O)C=C(NNC(=O)OC(C)(C)C)C1 | 22* | . | -5 | -13 | -2 | 1
Cc1ccc(C(C)n2cc(C(=O)NCc3ccccn3)nn2)cc1 (stereo not given) | 3 | . | -4 | -3 | . | .
Cc1ccc(NC(=O)CCNCc2ccco2)cc1S(=O)(=O)N(C)C | 1 | . | -17 | -12 | . | .
CNCC(C)COc1ccccc1OCc1ccccc1 (stereo not given) | 22* | 16 | -7 | -13 | 12 | 11
Cc1ccc(-n2c(-c3ccccc3)c[n+]3c2CCc2ccccc2-3)c(C)c1 | 58* | . | 9 | -24 | 32* | 15
CCCOc1ccc(-c2nc(OC)c3ccccc3n2)cc1 | 20* | 3 | 3 | -37 | 12 | 18*
CCN(Cc1ccncc1)C(=O)CCc1nnc(CCc2ccc(OC)cc2)o1 | 3 | . | 6 | 14 | . | .
COc1ccc(Oc2c(Cl)cnn(-c3ccc(C)cc3)c2=O)cc1 | -8 | 2 | 13 | 27 | . | .
O=C(Nc1cccc(Cl)c1)C1C2CCC3C(CCC21)C3(Cl)Cl (stereo not given) | 33* | 14 | 8 | -13 | 5 | 2
O=C(O)C(Cc1ccccc1)N1C(=O)/C(=C/c2ccccc2)SC1=S (stereo not given) | 13 | 16 | -17 | -48 | . | .
